Test [1] concerns the target T1, Adrenergic receptor alpha-1 (Rattus norvegicus, UniProt P15823+P23944+P43140).
T1 sequence (P15823 whole entry): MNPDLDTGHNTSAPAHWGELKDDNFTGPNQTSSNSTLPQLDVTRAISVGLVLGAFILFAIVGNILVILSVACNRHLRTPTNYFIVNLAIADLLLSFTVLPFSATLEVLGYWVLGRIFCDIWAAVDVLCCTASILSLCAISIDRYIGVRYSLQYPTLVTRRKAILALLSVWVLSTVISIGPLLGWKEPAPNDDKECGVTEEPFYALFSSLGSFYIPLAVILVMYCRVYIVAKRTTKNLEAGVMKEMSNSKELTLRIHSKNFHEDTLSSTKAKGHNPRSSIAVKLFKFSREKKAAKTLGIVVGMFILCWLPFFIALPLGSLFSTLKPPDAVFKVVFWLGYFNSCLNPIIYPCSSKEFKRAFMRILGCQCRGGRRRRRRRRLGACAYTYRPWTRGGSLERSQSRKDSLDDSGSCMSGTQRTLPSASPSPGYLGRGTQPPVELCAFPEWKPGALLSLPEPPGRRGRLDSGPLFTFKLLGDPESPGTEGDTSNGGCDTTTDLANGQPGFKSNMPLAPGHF
T1 sequence (P23944 whole entry): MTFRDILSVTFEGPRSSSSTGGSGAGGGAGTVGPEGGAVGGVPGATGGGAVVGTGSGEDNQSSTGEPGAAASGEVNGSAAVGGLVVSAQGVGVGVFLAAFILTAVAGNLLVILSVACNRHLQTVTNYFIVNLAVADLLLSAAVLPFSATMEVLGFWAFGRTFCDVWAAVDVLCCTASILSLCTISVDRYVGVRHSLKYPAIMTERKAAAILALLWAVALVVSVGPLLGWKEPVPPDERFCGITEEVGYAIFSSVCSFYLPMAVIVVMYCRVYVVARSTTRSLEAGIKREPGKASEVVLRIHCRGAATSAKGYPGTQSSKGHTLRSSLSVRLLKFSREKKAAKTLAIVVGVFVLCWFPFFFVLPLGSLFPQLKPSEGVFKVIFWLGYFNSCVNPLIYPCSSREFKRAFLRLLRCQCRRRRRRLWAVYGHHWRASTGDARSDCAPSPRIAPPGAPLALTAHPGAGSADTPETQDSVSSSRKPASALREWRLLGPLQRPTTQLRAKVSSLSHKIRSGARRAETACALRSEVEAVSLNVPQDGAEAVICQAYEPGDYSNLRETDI
T1 sequence (P43140 whole entry): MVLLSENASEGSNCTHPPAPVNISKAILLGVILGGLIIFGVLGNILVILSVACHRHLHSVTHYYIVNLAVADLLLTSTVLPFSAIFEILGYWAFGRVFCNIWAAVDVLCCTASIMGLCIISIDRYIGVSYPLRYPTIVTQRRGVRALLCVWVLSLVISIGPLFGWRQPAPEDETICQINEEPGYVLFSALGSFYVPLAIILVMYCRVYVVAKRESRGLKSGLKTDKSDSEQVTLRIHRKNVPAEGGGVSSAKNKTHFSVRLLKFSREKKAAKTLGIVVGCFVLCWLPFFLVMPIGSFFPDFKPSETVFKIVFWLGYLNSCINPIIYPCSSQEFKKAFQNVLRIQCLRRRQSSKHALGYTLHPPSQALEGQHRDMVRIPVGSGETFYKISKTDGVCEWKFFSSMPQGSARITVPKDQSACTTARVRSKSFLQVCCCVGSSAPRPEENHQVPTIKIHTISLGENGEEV
Briefly: Tested in vitro for binding affinity by measuring its ability to inhibit [3H]prazosin binding at alpha-1 adrenergic receptor in rat cerebral cortex membranes. Type of test: cell membranes. In short, it runs like this:
(§1)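 Rat cerebral cortex homogenized in ice-cold 50 mM Tris-HCl/10 mM MgCl2 (pH 7.7), centrifuged at 30000g, washed twice. About 250 μg membrane protein incubated at 25 °C for 30 min with 0.2 nM [3H]prazosin plus several competitor concentrations. Compounds first screened at 10^-6 M; dose-response curves done where displacement reached ≥55%.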

For test [2], the target named is T2, 5-hydroxytryptamine receptor 1A (Rattus norvegicus, UniProt P19327).
T2 sequence (P19327 whole entry): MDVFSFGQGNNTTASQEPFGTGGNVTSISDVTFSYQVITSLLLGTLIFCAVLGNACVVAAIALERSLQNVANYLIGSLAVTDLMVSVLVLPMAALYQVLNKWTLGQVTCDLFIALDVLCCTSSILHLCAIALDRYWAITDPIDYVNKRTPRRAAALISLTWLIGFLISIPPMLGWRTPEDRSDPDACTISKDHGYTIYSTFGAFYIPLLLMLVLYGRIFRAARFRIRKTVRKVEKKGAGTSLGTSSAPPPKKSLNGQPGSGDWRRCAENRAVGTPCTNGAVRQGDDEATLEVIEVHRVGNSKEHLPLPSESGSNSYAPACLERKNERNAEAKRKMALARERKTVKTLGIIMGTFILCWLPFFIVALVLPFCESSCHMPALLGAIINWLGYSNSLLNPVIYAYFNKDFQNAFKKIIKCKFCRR
Description: Tested in vitro for binding affinity by measuring its ability to inhibit [3H]8-OH-DPAT binding at 5-hydroxytryptamine 1A receptor in rat cerebral cortex membranes. The class given is cell membranes. In short, it runs like this:
(§2)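 Rat cortex homogenized in ice-cold 50 mM Tris-HCl (pH 7.7), spun at 28000g, washed twice, preincubated 37 °C 10 min, resuspended in Tris/5 mM MgSO4/0.5 mM EDTA (pH 7.4). About 1 mg protein incubated 15 min at 37 °C with 0.6 nM [3H]-8-OH-DPAT and competitor, in buffer with 10 nM clonidine and 30 nM prazosin. Nonspecific binding: 10 μM 5-HT. Prescreen at 10^-6 M; curves run if displacement ≥55%.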

In test [3] the target is T1, Adrenergic receptor alpha-1. Description: In vitro binding affinity against alpha-1 adrenergic receptor of rat cerebral cortex using [3H]prazosin as radioligand. The class given is tissue-based. In short, it runs like this:
as §1

Test [4] concerns the target T2, 5-hydroxytryptamine receptor 1A. Briefly: In vitro binding affinity against 5-hydroxytryptamine 1A receptor of rat cerebral cortex using [3H]8-OH-DPAT as radioligand. Type of test: tissue-based. An outline of the steps:
as §2

As a reminder, the Ki is a dissociation constant, usually derived from enzyme kinetics or from competition with a known ligand. Higher therefore signals a looser hold on the target.

Molecules are shown by their SMILES. Where only a bound is given, the exact number is not on record here.

Consider `O=C1C2CCCCN2C(=O)N1CCN1CCN(c2ccc([N+](=O)[O-])cc2)CC1` (stereo not drawn), for which the inhibitory constant (Ki) in test [1] was determined as 199 µM; in test [2] it was 93.6 µM. Take `O=C1C2CCCN2C(=O)N1CCN1CCN(c2ccc([N+](=O)[O-])cc2)CC1` (stereo not drawn): the inhibition constant (Ki) stood at 260 µM in test [1] and 501 µM in test [2].

The molecule `O=C1C2CCCN2C(=O)N1CCN1CCN(c2ccc(F)cc2)CC1` (stereo not drawn) showed a Ki in test [2] of 23.9 µM. Consider `CC(C)C(=O)Nc1cccc(N2CCN(CCCCN3C(=O)C4CCCN4C3=O)CC2)c1.Cl` (stereo not drawn), for which the Ki in test [1] was more than 10 µM; in test [2], 0.102 µM.

On to `Nc1ccc(N2CCN(CCCCN3C(=O)C4CCCN4C3=O)CC2)cc1` (stereo not drawn), for which the Ki in test [2] was more than 10 µM. In the case of `O=C1C2CCCCN2C(=O)N1CCN1CCN(c2ccccc2)CC1` (stereo not drawn), the Ki in test [2] stood at 1.35 µM. Consider `O=C1C2CCCN2C(=O)N1CN1CCN(c2ccccc2)CC1` (stereo not drawn), for which, in test [3], the Ki was 2.588 µM.

In the case of `O=C1C2CCCN2C(=O)N1CN1CCN(c2ccc([N+](=O)[O-])cc2)CC1` (stereo not drawn), the Ki in test [3] was 260 µM; in test [4] it was 6.1 µM.

`O=C1C2CCCN2C(=O)N1CCCCN1CCN(c2ccc([N+](=O)[O-])cc2)CC1` (stereo not drawn) yielded a Ki in test [2] of 23.9 µM. In turn, `O=C1C2CCCN2C(=O)N1CCN1CCN(c2cccc(C(F)(F)F)c2)CC1` (stereo not drawn) came in with a Ki in test [1] of 3.935 µM.

In test [1], `O=C1C2CCCCN2C(=O)N1CCN1CCN(c2cccc(C(F)(F)F)c2)CC1` (stereo not drawn) registered a Ki of 4.325 µM. On to `O=C1C2CCCN2C(=O)N1CN1CCN(c2ccc(F)cc2)CC1` (stereo not drawn), for which the Ki in test [3] came out at 1.193 µM. Molecule `O=C1C2CCCCN2C(=O)N1CN1CCN(c2ccccc2)CC1` (stereo not drawn) returned a Ki in test [3] of 2.075 µM. For the molecule `O=C1C2CCCCN2C(=O)N1CN1CCN(c2ccc([N+](=O)[O-])cc2)CC1` (stereo not drawn), the results for the Ki in test [3] and in test [4] were 260 µM and 5.97 µM, respectively. In the case of `O=C1C2CCCN2C(=O)N1CN1CCN(c2cccc(C(F)(F)F)c2)CC1` (stereo not drawn), in test [3], the Ki came out at 3.296 µM. As to `O=C1C2CCCN2C(=O)N1CCCN1CCN(c2ccc([N+](=O)[O-])cc2)CC1` (stereo not drawn), the inhibition constant (Ki) in test [1] amounted to 7.533 µM.

Turning to `O=C1C2CCCCN2C(=O)N1CCCN1CCN(c2ccc([N+](=O)[O-])cc2)CC1` (stereo not drawn), the Ki amounted to 6.652 µM in test [1] and 30.6 µM in test [2]. As to `O=C1C2CCCN2C(=O)N1CCN1CCN(c2ccccc2)CC1` (stereo not drawn), the Ki in test [2] came to 7.55 µM.

In turn, `O=C1C2CCCCN2C(=O)N1CN1CCN(c2cccc(C(F)(F)F)c2)CC1` (stereo not drawn) showed a Ki in test [3] of 3.296 µM. On to `O=C1C2CCCN2C(=O)N1CCCN1CCN(c2ccc(F)cc2)CC1` (stereo not drawn), for which the inhibition constant (Ki) in test [2] was determined as 1.18 µM. The molecule `COc1ccccc1N1CCN(CN2C(=O)C3CCCCN3C2=O)CC1` (stereo not drawn) showed a Ki in test [4] of 0.0311 µM. Molecule `O=C1C2CCCCN2C(=O)N1CCN1CCN(c2ccc(F)cc2)CC1` (stereo not drawn) displayed a Ki in test [2] of 19.3 µM.
